Measured values published in ChEMBL document CHEMBL1152128, “Catalytic site-selective synthesis and evaluation of a series of erythromycin analogs” (2008).
In brackets after ≈: the same amount, converted by molar mass.

What was measured:
Staphylococcus aureus = test: Antibacterial activity against Staphylococcus aureus ATCC 29213; assay type: functional
Method in brief: (§1)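 Broth microdilution MIC in Mueller Hinton II broth, 384-well format, quadruplicate wells. The compound is serially diluted two-fold from DMSO stocks, with final concentrations half of 64 to 0.0625 µg/mL. The inoculum is a 0.5 McFarland culture diluted 100-fold, mixed 1:1 with compound to 20 µL per well. Plates are incubated 24 h at 35 °C. MIC is the lowest concentration with no visible growth; OD620 is also read.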

Enterococcus faecalis = test: Antibacterial activity against Enterococcus faecalis ATCC 29212; assay type: functional; method in brief: as §1

MIC (Staphylococcus aureus)	MIC (Enterococcus faecalis)	SMILES
32 µg/mL (≈ 37.8 µM)	32 µg/mL (≈ 37.8 µM)	CCC(=O)O[C@H]1[C@H](O[C@@H]2[C@@H](C)[C@H](O[C@H]3C[C@@](C)(OC)[C@@H](O)[C@H](C)O3)[C@@H](C)C(=O)O[C@H](CC)[C@](C)(O)[C@H](OC(=O)CC)[C@@H](C)C(=O)[C@H](C)C[C@]2(C)O)O[C@H](C)C[C@@H]1N(C)C
32 µg/mL (≈ 33.8 µM)	> 32 µg/mL	CC[C@H]1OC(=O)[C@H](C)[C@@H](O[C@H]2C[C@@](C)(OC)[C@@H](O)[C@H](C)O2)[C@H](C)[C@@H](O[C@@H]2O[C@H](C)C[C@H](N(C)C)[C@H]2OC(C)=O)[C@@](C)(O)C[C@@H](C)C(=O)[C@H](C)[C@@H](OC(=O)CCNC(=O)OC(C)(C)C)[C@@]1(C)O
32 µg/mL (≈ 35.6 µM)	> 32 µg/mL	C=CCCC(=O)O[C@H]1[C@H](O[C@@H]2[C@@H](C)[C@H](O[C@H]3C[C@@](C)(OC)[C@@H](O)[C@H](C)O3)[C@@H](C)C(=O)O[C@H](CC)[C@](C)(O)[C@H](OC(=O)CCC=C)[C@@H](C)C(=O)[C@H](C)C[C@]2(C)O)O[C@H](C)C[C@@H]1N(C)C
16 µg/mL (≈ 20.3 µM)	32 µg/mL (≈ 40.5 µM)	CCC(=O)O[C@@H]1[C@@H](C)C(=O)[C@H](C)C[C@](C)(O)[C@H](O[C@@H]2O[C@H](C)C[C@H](N(C)C)[C@H]2O)[C@@H](C)[C@H](O[C@H]2C[C@@](C)(OC)[C@@H](O)[C@H](C)O2)[C@@H](C)C(=O)O[C@H](CC)[C@]1(C)O
> 32 µg/mL	> 32 µg/mL	CC[C@H]1OC(=O)[C@H](C)[C@@H](O[C@H]2C[C@@](C)(OC)[C@@H](O)[C@H](C)O2)[C@H](C)[C@@H](O[C@@H]2O[C@H](C)C[C@H](N(C)C)[C@H]2OC(=O)CCNC(=O)OC(C)(C)C)[C@@](C)(O)C[C@@H](C)C(=O)[C@H](C)[C@@H](OC(=O)CCNC(=O)OC(C)(C)C)[C@@]1(C)O
> 32 µg/mL	> 32 µg/mL	CCCCCCCC(=O)O[C@H]1[C@H](O[C@@H]2[C@@H](C)[C@H](O[C@H]3C[C@@](C)(OC)[C@@H](O)[C@H](C)O3)[C@@H](C)C(=O)O[C@H](CC)[C@](C)(O)[C@H](OC(=O)CCCCCCC)[C@@H](C)C(=O)[C@H](C)C[C@]2(C)O)O[C@H](C)C[C@@H]1N(C)C
> 32 µg/mL	> 32 µg/mL	CCCCCCCC(=O)O[C@@H]1[C@@H](C)C(=O)[C@H](C)C[C@](C)(O)[C@H](O[C@@H]2O[C@H](C)C[C@H](N(C)C)[C@H]2O)[C@@H](C)[C@H](O[C@H]2C[C@@](C)(OC)[C@@H](OC(=O)CCCCCCC)[C@H](C)O2)[C@@H](C)C(=O)O[C@H](CC)[C@]1(C)O
16 µg/mL (≈ 19.6 µM)	32 µg/mL (≈ 39.2 µM)	C=CCCC(=O)O[C@@H]1[C@@H](C)C(=O)[C@H](C)C[C@](C)(O)[C@H](O[C@@H]2O[C@H](C)C[C@H](N(C)C)[C@H]2O)[C@@H](C)[C@H](O[C@H]2C[C@@](C)(OC)[C@@H](O)[C@H](C)O2)[C@@H](C)C(=O)O[C@H](CC)[C@]1(C)O
32 µg/mL (≈ 37.2 µM)	32 µg/mL (≈ 37.2 µM)	CCCCCCCC(=O)O[C@@H]1[C@@H](C)C(=O)[C@H](C)C[C@](C)(O)[C@H](O[C@@H]2O[C@H](C)C[C@H](N(C)C)[C@H]2O)[C@@H](C)[C@H](O[C@H]2C[C@@](C)(OC)[C@@H](O)[C@H](C)O2)[C@@H](C)C(=O)O[C@H](CC)[C@]1(C)O
32 µg/mL (≈ 35.4 µM)	> 32 µg/mL	CC[C@H]1OC(=O)[C@H](C)[C@@H](O[C@H]2C[C@@](C)(OC)[C@@H](O)[C@H](C)O2)[C@H](C)[C@@H](O[C@@H]2O[C@H](C)C[C@H](N(C)C)[C@H]2O)[C@@](C)(O)C[C@@H](C)C(=O)[C@H](C)[C@@H](OC(=O)CCNC(=O)OC(C)(C)C)[C@@]1(C)O

SMILES	MIC (Staphylococcus aureus)	MIC (Enterococcus faecalis)
CCC(=O)O[C@H]1[C@H](O[C@@H]2[C@@H](C)[C@H](O[C@H]3C[C@@](C)(OC)[C@@H](OP(=O)(Oc4ccccc4)Oc4ccccc4)[C@H](C)O3)[C@@H](C)C(=O)O[C@H](CC)[C@](C)(O)[C@H](OC(=O)CC)[C@@H](C)C(=O)[C@H](C)C[C@]2(C)O)O[C@H](C)C[C@@H]1N(C)C	> 32 µg/mL	> 32 µg/mL
CC[C@H]1OC(=O)[C@H](C)[C@@H](O[C@H]2C[C@@](C)(OC)[C@@H](OP(=O)(Oc3ccccc3)Oc3ccccc3)[C@H](C)O2)[C@H](C)[C@@H](O[C@@H]2O[C@H](C)C[C@H](N(C)C)[C@H]2OC(C)=O)[C@@](C)(O)C[C@@H](C)C(=O)[C@H](C)[C@@H](OC(=O)CCNC(=O)OC(C)(C)C)[C@@]1(C)O	> 32 µg/mL	> 32 µg/mL
CCCCCCCC(=O)O[C@H]1[C@H](O[C@@H]2[C@@H](C)[C@H](O[C@H]3C[C@@](C)(OC)[C@@H](OP(=O)(Oc4ccccc4)Oc4ccccc4)[C@H](C)O3)[C@@H](C)C(=O)O[C@H](CC)[C@](C)(O)[C@H](OC(=O)CCCCCCC)[C@@H](C)C(=O)[C@H](C)C[C@]2(C)O)O[C@H](C)C[C@@H]1N(C)C	> 32 µg/mL	> 32 µg/mL
C=CCCC(=O)O[C@H]1[C@H](O[C@@H]2[C@@H](C)[C@H](O[C@H]3C[C@@](C)(OC)[C@@H](OP(=O)(Oc4ccccc4)Oc4ccccc4)[C@H](C)O3)[C@@H](C)C(=O)O[C@H](CC)[C@](C)(O)[C@H](OC(=O)CCC=C)[C@@H](C)C(=O)[C@H](C)C[C@]2(C)O)O[C@H](C)C[C@@H]1N(C)C	> 32 µg/mL	> 32 µg/mL
CC[C@H]1OC(=O)[C@H](C)[C@@H](O[C@H]2C[C@@](C)(OC)[C@@H](O)[C@H](C)O2)[C@H](C)[C@@H](O[C@@H]2O[C@H](C)C[C@H](N(C)C)[C@H]2O)[C@](C)(O)C[C@@H](C)C(=O)[C@H](C)[C@@H](O)[C@]1(C)O [ERYTHROMYCIN]	1 µg/mL (≈ 1.36 µM)	2 µg/mL (≈ 2.73 µM)
